Laboratory results reported in ChEMBL document CHEMBL1122445, “Novel fluorinated antifolates. Enzyme inhibition and cytotoxicity studies on 2'- and 3'-fluoroaminopterin” (J Med Chem, 1983).

Columns and labels:
Dihydrofolate reductase [1] = biological target: T1, Dihydrofolate reductase (Escherichia coli, UniProt P0ABQ4); test: Inhibition of dihydrofolate reductase in Escherichia coli; conditions: read-out: I50
T1 sequence (P0ABQ4 whole entry): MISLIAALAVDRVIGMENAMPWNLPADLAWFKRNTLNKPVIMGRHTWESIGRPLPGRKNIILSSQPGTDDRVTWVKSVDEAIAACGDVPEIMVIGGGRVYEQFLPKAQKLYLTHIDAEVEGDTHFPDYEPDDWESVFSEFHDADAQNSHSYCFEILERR
Outline: (§1)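 E. coli MB 1428 MTX-resistant overproducer DHFR purified to homogeneity by MTX affinity chromatography; spectrophotometric assay at pH 7.2 with 40 μM NADPH and 44 μM dihydrofolate (Km 0.44 μM); enzyme 4 to 5×10^-9 M, titrated with MTX. Rates taken over linear 0.5–2 min (<10% substrate used). I50 = half of control rate; Ki from I50 via Cha equation corrected for enzyme-bound inhibitor.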

Escherichia coli = test: Inhibition constant (Ki) was determined in Escherichia coli; assay type: functional; outline: as §1
L1210 = test: Inhibition of growth (cytotoxicity) of L1210 cell line in vitro; assay type: functional, cell-based; conditions: Mus musculus
Outline: (§2)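 About 1 × 10^5 L1210 or HuTu 80 cells in 1 mL of their original medium with inhibitor, 37 °C for 72 h; counted by Coulter counter (10- to 20-fold growth in controls). EC50 = concentration reducing growth 50% versus inhibitor-free controls.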

HuTu80 = test: Inhibition of growth (cytotoxicity) of HuTu 80 cell line in vitro; assay type: functional, cell-based; conditions: Homo sapiens; outline: as §2
Dihydrofolate reductase [2] = biological target: Dihydrofolate reductase (Lactobacillus casei, UniProt P00381); test: Inhibition of dihydrofolate reductase in Lactobacillus casei; parameters: species or system Lacticaseibacillus casei; conditions: read-out: I50
Outline: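 L. casei DHFR purified to homogeneity from an MTX-resistant overproducer strain, with enzyme level (4–5 × 10^-9 M) set by MTX titration. […] Rates were taken from the linear 0.5–2 min region. I50 is the concentration halving the rate; Ki is from the Cha equation, correcting for inhibitor depletion.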

Lacticaseibacillus casei = test: Inhibition constant (Ki) was determined in Lactobacillus casei; assay type: functional
Dihydrofolate reductase [3] = biological target: T2, Dihydrofolate reductase (Homo sapiens, UniProt P00374); test: Inhibition of dihydrofolate reductase in HeLa cells; assay type: cell-based; conditions: read-out: I50
T2 sequence (P00374 whole entry): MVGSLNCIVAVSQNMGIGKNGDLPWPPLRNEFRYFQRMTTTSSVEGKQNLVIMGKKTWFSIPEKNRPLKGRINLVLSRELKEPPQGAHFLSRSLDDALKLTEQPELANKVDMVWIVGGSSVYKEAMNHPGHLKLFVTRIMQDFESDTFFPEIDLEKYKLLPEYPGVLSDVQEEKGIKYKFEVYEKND

Sequence of Dihydrofolate reductase (Lactobacillus casei, UniProt P00381) (P00381 whole entry): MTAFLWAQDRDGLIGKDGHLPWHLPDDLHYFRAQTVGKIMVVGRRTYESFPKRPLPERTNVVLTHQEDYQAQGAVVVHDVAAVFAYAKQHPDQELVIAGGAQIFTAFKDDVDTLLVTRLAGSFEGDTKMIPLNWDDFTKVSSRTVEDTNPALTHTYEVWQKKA

Structure (SMILES)	IC50 (Dihydrofolate reductase [1]) [nM]	Ki (Escherichia coli) [nM]	EC50 (L1210) [nM]	EC50 (HuTu80) [nM]	IC50 (Dihydrofolate reductase [2]) [nM]	Ki (Lacticaseibacillus casei) [nM]	IC50 (Dihydrofolate reductase [3]) [nM]
Nc1nc(N)c2nc(CNc3ccc(C(=O)N[C@@H](CCC(=O)O)C(=O)O)cc3)cnc2n1 [AMINOPTERIN]	11	0.09	1.8	4.7	5	0.11	–
Nc1nc(N)c2nc(CNc3ccc(C(=O)NC(CCC(=O)O)C(=O)O)cc3F)cnc2n1 (configuration not stated)	5	0.03	1	2.3	3.5	0.06	19
CN(Cc1cnc2nc(N)nc(N)c2n1)c1ccc(C(=O)N[C@@H](CCC(=O)O)C(=O)O)cc1 [METHOTREXATE]	–	–	3.2	4.5	–	–	–
Nc1nc(N)c2nc(CNc3ccc(C(=O)NC(CCC(=O)O)C(=O)O)c(F)c3)cnc2n1 (configuration not stated)	10	0.08	2.3	4.8	4.7	0.095	27
